Screening results: PubChem, several laboratories
SENP8 block-1 = inhibitors of human SENP8 protease. AID 602440. inhibition, % at 20 µM. Q96LD8. recombinant SENP8, Nedd8 substrate fluorescence. 0.64% of 360,000 active; in the data active means inhibition mostly above about 40%, no sharp cut-off; inactive means mostly below about 27%
Target sequence (Q96LD8 whole entry, looked up): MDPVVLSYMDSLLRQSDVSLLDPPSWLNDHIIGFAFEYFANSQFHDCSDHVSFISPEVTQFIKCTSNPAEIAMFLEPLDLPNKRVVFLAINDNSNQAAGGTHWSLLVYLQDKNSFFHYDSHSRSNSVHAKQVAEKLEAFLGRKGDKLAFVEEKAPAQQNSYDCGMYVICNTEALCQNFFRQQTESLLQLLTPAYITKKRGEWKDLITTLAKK
SENP6 block = SENP6 protease inhibition. Q9GZR1. Recombinant SENP6 catalytic domain, aminoluciferin luminescence. inhibition, % at 10 µM. 1.8% of 330,000 active. AID 2599;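 active means inhibition above about 50% at the single tested dose, limit read from the data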;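 further: plate controls were DMSO wells with enzyme for no effect and DMSO wells lacking enzyme for full effect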
SENP8 block-2 = SENP8 protease inhibition. Q96LD8. purified SENP8, Z-RLRGG-aminoluciferin cleavage, luminescence. inhibition, % at 10 µM. 1.2% of 330,000 active. AID 2540; in the data active means inhibition above about 50%
SENP1 inh = blocks the human SENP1 SUMO protease catalytic domain; recombinant SENP1 catalytic domain, CyPet-SUMO1-YPet FRET cleavage; inhibition, % at 10 µM; 0.21% of 360,000 active; AID 624204;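 active means inhibition at least 30% at 10 µM, raw YFP signal under a set limit, fluorescence ratio 0.5 to 1.5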;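 further: 0% = enzyme with DMSO and 100% = no enzyme wells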
Target sequence (Q9P0U3 419-644 limits assumed): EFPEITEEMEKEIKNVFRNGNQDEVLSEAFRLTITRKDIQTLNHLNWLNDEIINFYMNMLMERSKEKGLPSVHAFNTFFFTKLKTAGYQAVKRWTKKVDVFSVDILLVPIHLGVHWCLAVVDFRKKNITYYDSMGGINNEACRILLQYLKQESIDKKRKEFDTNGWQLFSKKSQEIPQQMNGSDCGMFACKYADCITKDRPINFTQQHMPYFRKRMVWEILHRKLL
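Material – human SENP1 catalytic domain · Input – SENP1 enzyme, 20 pM final · Compound dosing – single concentration of 10 µM compound, 0.5% DMSO final · Timing – enzyme reaction for 50 min at room temperature, dark · Measured by – FRET fluorescence in CFP and YFP emission channels · Control set – no-enzyme wells low, DMSO-plus-enzyme wells high control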
SENP7 inh = blocks the human protease SENP7 | recombinant SENP7, Z-RLRGG-aminoluciferin luminescence, 40 min | inhibition, % at 5 µM | 1.5% of 330,000 active;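 active means inhibition above about 50% at the single test dose, limit read from the data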;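 further: plate controls were DMSO with enzyme for no effect and no enzyme buffer wells for full effect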
HSP90 inh = inhibitors of HSP90 luciferase refolding in rabbit reticulocyte lysate. 0.91% of 290,000 active. inhibition, % at 5.6 µM. luciferase refolding luminescence, 3 h;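 active means inhibition above the screen-wide mean plus 3 SD, computed separately per campaign, cut at about 16% in these data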;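 further: 0% = DMSO wells and 100% = 60 µM geldanamycin wells; inhibitors lower the luminescence because luciferase stays unfolded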
Numbers without * were called inactive. In the library only some 2.9% were active in any assay of this set; here they are far more common.

`O=C1C(=Cc2cccs2)Oc2ccccc21` gave SENP8 block-1 -130.6 and SENP1 inh -153.1.
For OC1COC(OCC2OC(OCc3ccccc3)C(O)C(O)C2O)C(O)C1O (stereo not given) the results were SENP8 block-1 1.5, SENP6 block -3.3, SENP8 block-2 5.5, SENP1 inh -4.2, SENP7 inh 0.6 and HSP90 inh -1.9.
[O-]/[N+](=C\C=C\c1ccccc1)c1ccccc1 was read as SENP8 block-1 -2.0, SENP6 block 73.0*, SENP8 block-2 57.5*, SENP1 inh -4.3, SENP7 inh -0.8 and HSP90 inh 1.9.
CCCN1/C(=C2/SC(=S)N(CC)C2=O)C=Cc2ccccc21 was read as SENP8 block-1 41.3*, SENP6 block -2.3, SENP8 block-2 3.4, SENP1 inh 5.9, SENP7 inh 9.0 and HSP90 inh -0.9.
`Oc1ccc(Cl)cc1Sc1cc(Cl)ccc1O` gave SENP8 block-1 -8.9 and SENP1 inh -1.2.
CC(N=Cc1cccc(O)c1O)c1ccccc1 (stereo not given) was read as SENP8 block-1 81.1*, SENP6 block 26.6, SENP8 block-2 3.4, SENP1 inh 5.7, SENP7 inh -6.8 and HSP90 inh 5.9.
Oc1ccccc1CNc1cccc2cccnc12 was read as SENP8 block-1 22.4, SENP6 block 91.4*, SENP8 block-2 78.9*, SENP1 inh -11.1, SENP7 inh 66.1* and HSP90 inh 2.6.
`CC1=NN(c2ccccc2)C(=O)C1N=Nc1ccc(N)cc1` (stereo not given) gave SENP8 block-1 60.9*, SENP6 block 6.2, SENP8 block-2 11.1, SENP1 inh 10.3, SENP7 inh 10.8 and HSP90 inh 8.4.
`COc1ccc(S(=O)(=O)Nc2ccc3c(c2)OCO3)cc1` gave SENP8 block-1 20.5, SENP6 block -6.7, SENP8 block-2 -2.9, SENP1 inh 0.9, SENP7 inh 4.1 and HSP90 inh 0.2.
For CC(=O)N(C)c1ccc(N2CCOCC2)c2c1C(=O)c1ccccc1C2=O the results were SENP8 block-1 32.2, SENP6 block -4.7, SENP8 block-2 1.7, SENP1 inh 0.5 and SENP7 inh -0.4.
Cc1ccnn1CC(=O)N/N=C/c1ccc([N+](=O)[O-])s1 was read as SENP8 block-1 22.6, SENP6 block 51.0*, SENP8 block-2 29.1, SENP1 inh 2.0, SENP7 inh 22.1 and HSP90 inh -0.7.
`CCOC(=O)c1c2c(n(C)c1C)C(=O)C(=O)c1ccc(Br)cc1-2` gave SENP8 block-1 114.2*, SENP6 block 94.1*, SENP8 block-2 93.3*, SENP1 inh 1.6, SENP7 inh 96.6* and HSP90 inh -0.2.
`CC(=O)c1ccccn1` gave SENP8 block-1 6.8, SENP6 block -13.8, SENP8 block-2 -11.9, SENP1 inh 1.5 and SENP7 inh 0.9.
`CCN(CC)c1ccc(/C=C/c2nc3ccccc3s2)cc1` gave SENP6 block 86.2*, SENP8 block-2 94.1*, SENP7 inh 94.6* and HSP90 inh 66.9*.
Screening COCCCNC1=C(Cl)C(=O)c2ccccc2C1=O returned SENP8 block-1 37.4, SENP6 block 31.5, SENP8 block-2 6.4, SENP1 inh 5.1, SENP7 inh 16.7 and HSP90 inh 8.0.
Screening O=C1N/C(=N/Nc2ccccc2)S/C1=C\c1ccccc1 returned SENP8 block-1 20.5, SENP6 block 27.4, SENP8 block-2 -5.6, SENP1 inh 104.8*, SENP7 inh -2.6 and HSP90 inh 0.8.
O=C(N/N=C/c1ccc(Br)cc1)c1ccc(Br)o1 was read as SENP8 block-1 18.7, SENP6 block 86.4*, SENP8 block-2 65.1*, SENP1 inh 2.8, SENP7 inh 76.5* and HSP90 inh -4.7.
CC(=O)Nc1ccc(OS(=O)(=O)c2cc(Cl)ccc2C)cc1 was read as SENP8 block-1 8.0, SENP6 block -10.9, SENP8 block-2 -8.8, SENP1 inh 0.7, SENP7 inh 0.3 and HSP90 inh -1.6.
`COc1ccc(Cc2c3cc(OC)c(OC)cc3cc[n+]2C)cc1OC` gave SENP8 block-1 59.9*, SENP6 block 20.3, SENP8 block-2 13.7, SENP1 inh 0.8 and SENP7 inh -5.8.
For Cc1ccc(-c2noc(/C=C/c3ccccc3)n2)cc1 the results were SENP8 block-1 9.5, SENP6 block 21.8, SENP8 block-2 14.1, SENP1 inh -0.1, SENP7 inh 4.0 and HSP90 inh -2.2.
Screening CC(C)CN=Cc1c(O)c([N+](=O)[O-])cc2oc3c(c12)CCCC3 returned SENP8 block-1 31.4, SENP6 block 22.7, SENP8 block-2 16.8, SENP1 inh 32.0*, SENP7 inh 7.7 and HSP90 inh 0.6.
`COc1cc(N=Nc2ccc(C)cc2S(N)(=O)=O)c(C)cc1N` gave SENP8 block-1 49.1* and SENP1 inh 4.0.
`COc1ccccc1N1CCN(/N=C/C(Cl)=C/c2ccccc2)CC1` gave SENP8 block-1 14.1, SENP6 block 71.8*, SENP8 block-2 57.1*, SENP1 inh 1.2, SENP7 inh 45.4 and HSP90 inh 3.2.
For Cc1cc(NS(=O)(=O)c2ccc(NC(=O)COc3ccc(Br)cc3)cc2)nc(C)n1 the results were SENP8 block-1 17.0, SENP6 block 0.2, SENP8 block-2 -6.1, SENP1 inh 2.1, SENP7 inh -5.1 and HSP90 inh -1.4.
`O=C(Nc1cccc(NC(=O)c2cccs2)c1)c1ccco1` gave SENP8 block-1 14.6, SENP6 block -8.9, SENP8 block-2 -1.8, SENP1 inh 2.1, SENP7 inh 3.3 and HSP90 inh 0.6.
Screening Cc1noc(C)c1S(=O)(=O)Nc1ccc2c(c1)CC(=O)N([C@H](C)CO)C[C@H](C)[C@H](CN(C)S(=O)(=O)c1ccc(F)cc1)O2 returned SENP8 block-1 11.5, SENP6 block -9.3, SENP8 block-2 3.8, SENP1 inh 0.8 and SENP7 inh -1.9.
For CCOC(=O)c1c2c(n(Cc3ccccc3)c1C)C(=O)C(=O)c1ccccc1-2 the results were SENP8 block-1 100.2* and SENP1 inh 0.4.
Screening Cc1ccc2c(Cl)c(C(=O)Nc3cc(C)on3)sc2c1 returned SENP8 block-1 14.4, SENP6 block -3.0, SENP8 block-2 -12.6, SENP1 inh 3.0, SENP7 inh 27.4 and HSP90 inh -0.2.
Screening CCCCNC(=O)C1(C)CCN1C(=O)c1ccc(F)cc1Cl (stereo not given) returned SENP8 block-1 5.2 and SENP1 inh 2.6.
CS/C(N)=N/N=C/c1ccc2c(c1)OCO2 was read as SENP8 block-1 6.9, SENP6 block 25.1, SENP8 block-2 20.2, SENP1 inh 0.4, SENP7 inh 50.3* and HSP90 inh -0.2.
`COc1ccc(CCNC(=O)c2nnn(-c3ccccc3OC)c2N)cc1OC` gave SENP8 block-1 6.3, SENP6 block 5.3, SENP8 block-2 -3.3, SENP1 inh 0.3, SENP7 inh -5.6 and HSP90 inh 5.9.
